# KCNK9 inh = human KCNK9 channel inhibition. AID 488922. Q9NPC2. HEK293 KCNK9, FluxOR thallium flux fluorescence; stronger effect = lower value. B-score at 10 µM. 310,000 tested, 1.2% active;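 active means ratio B-score over 3 SD below the library mean, with starting fluorescence within 5 SD of its mean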;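 further: negative B-score means less thallium flux so channel inhibition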
# KCNQ1 pot = potentiators or activators of human KCNQ1 potassium channel | P51787 | CHO-K1 KCNQ1, thallium flux FluxOR fluorescence; stronger effect = higher value | B-score at 10 µM | 310,000 tested, 0.35% active | AID 2648;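 active means fluorescence ratio B-score, a plate-corrected score, at least three library SD, with initial intensity B-score within 5 SD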
#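 Assay system: CHO-K1 cells stably expressing KCNQ1; Medium: assay buffer with matched DMSO; Also added: K+/Tl+ depolarizing stimulus; Dosing: single dose; Timing: dye 90 min, compound 20 min, room temperature; Measured by: kinetic FluxOR thallium fluorescence, 10-s 1-Hz baseline, 110-s post-stimulus read; Read-out: peak-minus-minimum fluorescence over initial fluorescence, negative-control normalized, B-scored.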
# KCNQ1 inh = human KCNQ1 channel inhibition. P51787. 310,000 tested, 1.3% active. CHO-K1 KCNQ1, FluxOR thallium flux fluorescence; stronger effect = higher value. AID 2642. B-score at 10 µM;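 active means compounds whose thallium flux B-score, printed positive for inhibition, exceeds three library SD while starting fluorescence stays within three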;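 further: channel opened by potassium depolarization with thallium stimulus after 20 min compound exposure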
# Kir21 block = inhibitors of mouse Kir2.1 inward-rectifier potassium channel; HEK293-Kir2.1, FluxOR thallium flux fluorescence; stronger effect = lower value; B-score at 10 µM; 310,000 tested, 0.85% active; AID 1672;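 active means fluorescence ratio B-score at or below minus 3 SD of library scores, with starting-brightness B-score within 2 SD, cut at about -4.2 in these data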;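 further: channel flux triggered by added potassium and thallium sulfate stimulus; B-score of peak minus minimum fluorescence over baseline after thallium stimulus; more negative B-score means stronger Kir2.1 block with less thallium influx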
# Target sequence (P35561 whole entry, looked up): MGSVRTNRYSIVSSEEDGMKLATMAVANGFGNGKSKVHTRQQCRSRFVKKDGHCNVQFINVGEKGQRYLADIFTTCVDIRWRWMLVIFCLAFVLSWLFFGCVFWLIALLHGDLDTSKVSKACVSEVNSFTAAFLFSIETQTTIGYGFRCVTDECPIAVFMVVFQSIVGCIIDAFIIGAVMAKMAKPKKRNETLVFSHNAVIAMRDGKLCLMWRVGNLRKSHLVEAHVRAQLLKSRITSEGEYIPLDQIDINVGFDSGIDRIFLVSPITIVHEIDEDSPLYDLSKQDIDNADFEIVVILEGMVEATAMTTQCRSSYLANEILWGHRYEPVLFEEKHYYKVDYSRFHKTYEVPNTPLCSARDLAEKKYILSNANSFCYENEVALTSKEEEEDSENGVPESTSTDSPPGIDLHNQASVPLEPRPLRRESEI
# KCNK3 block = human KCNK3 channel inhibition, primary screen; O14649; CHO-KCNK3 thallium flux, FluxOR fluorescence; stronger effect = lower value; B-score at 10 µM; 340,000 tested, 0.84% active; AID 602410;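 active means B-score under library mean minus 4 SD, starting fluorescence ratio at most library mean plus 5 SD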;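 further: more negative B-score means stronger inhibition of thallium flux through KCNK3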
# hERG protect = shields human hERG channel from block by proarrhythmic agents; Q12809; AID 1511; 310,000 tested, 0.51% active; activation (rescue from dofetilide block), less the hit threshold, % at 10 µM; CHO-hERG, FluxOR thallium flux, dofetilide IC70 present;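 active means activation above the mean of controls blocked by dofetilide plus 5 SD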;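 further: thallium influx through hERG after potassium depolarization seen as dye fluorescence rise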
# Starred values were filed as active, the others as inactive; i = inactive; nt = not tested or not shown. This is a sample that favours compounds with a hit; in the whole collection about 3.7% have one here.
SMILES,KCNK9 inh,KCNQ1 pot,KCNQ1 inh,Kir21 block,KCNK3 block,hERG protect
OCC[C@H]1C[C@@H](O)[C@H](O)[C@@]2(Cc3ccccc3CO2)O1,nt,nt,nt,nt,i,nt
COC(=O)c1cccnc1NC(=S)NC1CCCCC1,i,18*,i,1.2,i,0
Cc1ccc(-c2csc3ncn(CC(=O)N4CCOCC4)c(=O)c23)cc1C,i,i,i,-0.68,i,-7
O=Cc1c(N2CCN(CCO)CC2)nc2ccccn2c1=O,i,i,13*,-3.3,i,-16
Cn1c(SCc2nc3ccccc3c(=O)[nH]2)nc2ccccc21,i,i,i,-0.17,i,-8
Cc1[nH]n(-c2nc(-c3ccc(Cl)cc3)cs2)c(=O)c1N=Nc1ccc(O)cc1,i,i,8*,0.08,i,-8
COC(=O)C1=C(C(=O)OC)[C@@H]2N(Cc3ccccc3)c3ccccc3[C@@]23C[C@@H](C(=O)OC)N(C(=O)c2cccs2)C3=N1,-7.9*,i,i,0.48,i,-2
Cc1nc(NC(=S)NC(=O)c2cccs2)ccc1Br,i,13*,i,-2.6,i,-6
C=CCN(C(=O)CC(NC(C)=O)c1ccccc1)c1nc(-c2ccc(S(C)(=O)=O)cc2)cs1 (configuration not stated),i,i,i,-0.64,i,-14
COc1ccc(C(OCC(O)CN(C)C2CCCCC2)c2ccc(OC)cc2)cc1 (configuration not stated),i,i,i,-2.4,i,-11
C/C(N)=C(/C#N)C(=O)COC(=O)c1ccccc1C(=O)c1ccc(C)cc1,i,i,i,-5.1*,i,-10
COCCCNCCCOc1ccc(C(C)(C)c2ccccc2)cc1,i,i,i,-8.2*,i,-9
O=C(NC12CC3CC(CC(C3)C1)C2)c1cc([N+](=O)[O-])ccc1N1CCOCC1,i,i,7*,-0.03,i,-12
COC(=O)c1sc(NC(=S)NC(=O)c2ccccc2C)nc1C,i,42*,i,0.41,i,25*
COc1cc(/C=C2\SC(=O)N(c3ccccc3Cl)C2=O)cc([N+](=O)[O-])c1O,i,i,10*,1.5,i,-11
CN(C)/C=C(\C#N)c1nc2ccccc2[nH]1,i,i,i,-0.44,i,-5
CC(C)(C)NCCOCCOc1ccc(Cl)cc1C(C)(C)C,i,i,i,-1,i,-5
Cc1sc(NC(=O)c2cc(-c3ccc(Cl)cc3)nc3ccccc23)c(C(N)=O)c1C,i,i,i,0.51,i,-12
CCOC(=O)CC1C(=O)NCCN1C(=O)COc1ccc(C(C)(C)C)cc1 (configuration not stated),i,i,i,1.8,i,0
O=C(N/N=C/c1ccccn1)c1sc2ccccc2c1Cl,i,17*,i,-0.14,i,4
COC(=O)C1=C(C)Nc2nnnn2C1c1ccc(Cl)cc1Cl (configuration not stated),i,18*,i,-0.73,i,-5
O=c1ccc2cc(S(=O)(=O)Nc3ccc(Br)cc3)ccc2o1,i,i,i,-0.72,i,-9
Cn1c(=O)c2c(ncn2CC(=O)OCC(=O)c2ccc(F)c(F)c2)n(C)c1=O,i,i,i,0.03,i,-3
CCOc1ccccc1C(O)C1=CC(=O)c2ccccc2C1=O (configuration not stated),nt,nt,nt,nt,i,nt
CS(=O)(=O)N(CC(=O)O)c1ccc(C23CC4CC(CC(C4)C2)C3)cc1,i,i,i,-1.8,i,-7
SMILES,KCNK9 inh,KCNQ1 pot,KCNQ1 inh,Kir21 block,KCNK3 block,hERG protect
COc1ccc(/C=N/NS(=O)(=O)c2ccc(C)cc2)cc1OC(=O)c1ccc(C)cc1,i,i,6*,0.03,i,-6
COc1ccc(Cl)cc1NCCC(O)c1ccc(F)cc1 (configuration not stated),i,i,i,-4.8*,i,-9
CC(C)(C)OC(=O)N[C@@H](COCc1ccccc1)C(=O)N[C@@H](CO)[C@H](O)[C@@H]1C[C@@H]1C(=O)NC1CCCCC1,i,i,i,-0.41,i,-4
CC(C)c1cccc(C2=CC(=O)C[C@H](c3ccc4c(c3)OCO4)C2)c1,nt,nt,nt,nt,i,nt
Cc1cccn2c(=O)c3cc(C(=O)N4c5ccccc5CC4C)n(C)c3nc12 (configuration not stated),i,i,i,-0.59,i,9.2*
O=C(NC(=S)Nc1ccc2nc[nH]c2c1)c1ccccc1,i,i,i,0.33,i,-4
Cc1nn(-c2ccccc2)c(C)c1/C=N/NC(=O)CSc1nnc(SCc2ccccc2Cl)s1,i,i,6*,0.73,i,-13
NC(=O)Cn1c(S(=O)(=O)Cc2ccccc2)nc2ccccc21,i,i,i,1.1,i,-4
CC(C)(C)NC(=O)C(=O)NNC(=O)c1ccc(C(C)(C)C)cc1,i,20*,i,-2.4,i,15*
C=CCn1c(SCC(=O)Nc2cc(C)on2)nnc1-c1ccccc1F,nt,nt,nt,nt,i,nt
CCCOc1ccccc1/C=C1\SC(N2CCCCC2)=NC1=O,i,i,i,0.75,i,-6
CCN=C1SC(CC(=O)NC(C)c2ccccc2)C(=O)N1CC (configuration not stated),i,i,i,0,i,-4
Cc1ccc(S(=O)(=O)N2CCOCC2)cc1N/N=C(\C#N)c1nc2ccccc2[nH]1,i,i,6*,-0.47,i,-16
Fc1ccccc1CSc1nncn1NC/C=C/c1ccccc1,i,i,i,-1,i,-15
O=C1N/C(=C/c2ccc(N3CCOCC3)o2)C(=O)N1c1cccc(Cl)c1,i,i,i,-2.7,i,-10
Cc1ccccc1NC(=O)c1cc(-c2ccco2)nc2ccccc12,nt,nt,nt,nt,i,nt
CC(OC(=O)Cc1coc2ccc3ccccc3c12)C(=O)Nc1ncc(Cl)cc1Cl (configuration not stated),i,i,i,-5.6*,i,-3
Cc1c(C(=O)NCCN2CCOCC2)oc2ccccc12,i,i,i,-1.4,i,48*
CCCCCC(=O)OC(CN1CCCCCC1)CN1CCCC1=O (configuration not stated),i,i,10*,1.2,i,-5
N#Cc1ccc(CSc2nnc(-c3ccccc3)n2Cc2ccco2)cc1,i,i,i,-1.7,i,-6
COC(=O)C1=C(C)N(Cc2ccccc2)C(=NCc2ccc(OC)cc2)N[C@H]1c1cccc(F)c1,i,i,i,-9.6*,i,-18
N#Cc1nc(Cc2cccc3ccccc23)oc1NCCCN1CCOCC1,i,i,i,-6*,i,-1
CCCCc1nc2ccccc2c(=O)n1NC(=O)c1c(O)c2c(n(CC(C)C)c1=O)CCCC2,i,i,6*,-0.21,i,-4
O=C(N/N=C/C(Br)=C/c1ccccc1)c1ccccc1[N+](=O)[O-],-6.9*,i,i,-0.02,i,-7
COc1cc(-c2cc(C(=O)Nc3ccc(O)cc3)c3ccccc3n2)cc(OC)c1OC,i,i,i,0.89,i,-15

# Screens from PubChem.
